From ChEMBL document CHEMBL4346709, “Design and Optimization Leading to an Orally Active TTK Protein Kinase Inhibitor with Robust Single Agent Efficacy” (J Med Chem, 2019) come the findings set out here.

pIC50: −log10 of the molar value. Activity calls are given as the source filed them. No cut-off for these calls is given here.

For series [1], the target named is T1, Testis-specific serine/threonine-protein kinase 1 (Homo sapiens, UniProt Q9BXA7).
T1 sequence (Q9BXA7 whole entry): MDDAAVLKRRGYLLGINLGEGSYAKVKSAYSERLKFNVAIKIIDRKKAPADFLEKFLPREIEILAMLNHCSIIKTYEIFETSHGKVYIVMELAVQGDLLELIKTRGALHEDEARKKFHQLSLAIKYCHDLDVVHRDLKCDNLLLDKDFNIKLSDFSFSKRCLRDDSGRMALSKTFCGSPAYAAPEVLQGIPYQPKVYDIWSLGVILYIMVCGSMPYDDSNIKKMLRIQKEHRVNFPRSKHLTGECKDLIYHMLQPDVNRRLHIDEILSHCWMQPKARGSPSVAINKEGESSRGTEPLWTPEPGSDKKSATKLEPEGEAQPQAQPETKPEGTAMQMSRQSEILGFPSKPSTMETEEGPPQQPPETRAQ
In words: Inhibition of recombinant human full length His-tagged TSSK1 expressed in baculovirus expression system by Z'-LYTE assay.

Series [2] is described as follows: Oral bioavailability in CB17 SCID mouse at 30 mg/kg. The following applies: in vivo. The format is ADME, organism-based.
The species named for a further series is Homo sapiens. In words: Selectivity ratio of IC50 for recombinant human full length His-tagged JNK2 expressed in baculovirus expression system to IC50 for inhibition of Kinase Tracer 236 binding to recombinant human full-length GST-tagged TTk expressed in baculovirus expression system.
For series [3], the system named is CAL-51. As to the kind of experiment: Antiproliferative activity against human CAL51 cells assessed as reduction in cell viability after 3 days by CellTiter-Glo reagent-based luminescent assay. The format is functional. Conditions: CAL-51, 72 h.
For series [4], the system named is CAL-51. In words: Antitumor activity against human CAL51 cells xenografted in CB17 SCID mouse assessed as tumor growth inhibition at 30 mg/kg, po […] for 16 days and measured twice per week up to 31 days by caliper method relative to control. The format is functional. The following applies: CAL-51, po, read-out: TGI. The gist of the method:
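Female CB17 SCID mice, 6-8 weeks old, inoculated subcutaneously with 2×10^6 CAL-51 cells. Oral dosing once weekly (QW) at 30-120 mg/kg, or 30 mg/kg BID QW, for 16 days, against vehicle control. Tumour long and short axes measured twice weekly by digital caliper; volume = width² × length/2. Values are TGI; data are mean ± SEM.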
Background: Xenograft models place foreign cells or tissue in a host animal.

Series [5] deals with T2, Dual specificity tyrosine-phosphorylation-regulated kinase 3 (Homo sapiens) (UniProt O43781).
T2 sequence (whole entry): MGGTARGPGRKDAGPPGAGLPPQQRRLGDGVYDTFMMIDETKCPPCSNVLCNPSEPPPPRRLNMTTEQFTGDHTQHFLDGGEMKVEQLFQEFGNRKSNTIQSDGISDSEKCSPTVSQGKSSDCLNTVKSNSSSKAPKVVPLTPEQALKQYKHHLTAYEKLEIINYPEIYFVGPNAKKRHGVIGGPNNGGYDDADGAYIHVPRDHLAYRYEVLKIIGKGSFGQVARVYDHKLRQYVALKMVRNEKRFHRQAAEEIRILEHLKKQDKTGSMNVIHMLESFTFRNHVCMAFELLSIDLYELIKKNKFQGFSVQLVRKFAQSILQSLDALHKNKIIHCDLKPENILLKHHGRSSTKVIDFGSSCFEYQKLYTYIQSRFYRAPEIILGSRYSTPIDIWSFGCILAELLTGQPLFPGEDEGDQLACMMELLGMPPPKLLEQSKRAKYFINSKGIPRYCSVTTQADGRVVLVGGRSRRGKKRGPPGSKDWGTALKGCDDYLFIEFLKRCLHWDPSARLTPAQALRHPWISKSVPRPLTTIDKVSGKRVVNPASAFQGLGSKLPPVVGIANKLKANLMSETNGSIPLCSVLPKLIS
As to the kind of experiment: Inhibition of recombinant human full length GST-tagged DYRK3 expressed in baculovirus expression system at 3 uM by Z'-LYTE assay relative to control. In short, it runs like this: (§1)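 Kinase selectivity panel: single-point assessment at 3 µM, n=1.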

A further series has as its target LRRK2 G2019S mutant (Homo sapiens, UniProt Q5S007, G2019S). In words: Inhibition of recombinant human GST-tagged LRRK2 G2019S mutant catalytic domain (970 to 2527 residues) expressed in baculovirus expression system at 3 uM using LRRKtide as substrate measured after 1 hr by Alexa-fluor-647 ADP tracer-based ADAPTA assay relative to control. The following applies: probe LRRKtide. In short, it runs like this: as §1

Series [6] deals with T3, Dual specificity protein kinase TTK (Homo sapiens, UniProt P33981).
T3 sequence (P33981 whole entry): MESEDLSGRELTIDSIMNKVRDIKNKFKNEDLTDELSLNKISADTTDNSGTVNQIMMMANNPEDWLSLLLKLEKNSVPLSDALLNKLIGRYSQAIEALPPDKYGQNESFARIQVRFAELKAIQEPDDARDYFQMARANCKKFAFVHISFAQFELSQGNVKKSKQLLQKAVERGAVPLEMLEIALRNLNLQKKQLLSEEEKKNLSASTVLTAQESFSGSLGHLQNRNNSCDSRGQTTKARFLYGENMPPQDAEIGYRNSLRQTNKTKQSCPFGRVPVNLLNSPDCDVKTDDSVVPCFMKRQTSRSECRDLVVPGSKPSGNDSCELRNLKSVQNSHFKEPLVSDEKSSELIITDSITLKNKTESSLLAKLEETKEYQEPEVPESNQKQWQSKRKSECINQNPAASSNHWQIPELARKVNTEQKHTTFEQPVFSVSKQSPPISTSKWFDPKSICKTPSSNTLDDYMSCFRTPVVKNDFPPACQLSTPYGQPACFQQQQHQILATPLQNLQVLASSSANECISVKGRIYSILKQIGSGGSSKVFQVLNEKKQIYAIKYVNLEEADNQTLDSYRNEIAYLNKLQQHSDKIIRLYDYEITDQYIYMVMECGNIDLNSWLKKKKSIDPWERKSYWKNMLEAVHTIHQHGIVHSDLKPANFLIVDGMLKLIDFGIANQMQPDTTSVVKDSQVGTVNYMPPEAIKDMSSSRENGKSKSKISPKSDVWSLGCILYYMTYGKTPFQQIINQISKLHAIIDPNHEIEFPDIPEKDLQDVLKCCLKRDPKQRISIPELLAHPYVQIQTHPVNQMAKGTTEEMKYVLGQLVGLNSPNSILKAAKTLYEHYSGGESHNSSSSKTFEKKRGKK
In words: Inhibition of Kinase Tracer 236 binding to recombinant human full-length GST-tagged TTk expressed in baculovirus expression system measured after 1 hr by LanthaScreen Eu--kinase binding assay.

In series [7] the test system is Mus musculus. As to the kind of experiment: Inhibition of mitosis in human CAL51 cells xenografted in CB17 SCID mouse assessed reduction in pHH3 ser10 level at 30 mg/kg, po administered as single dose measured up to 48 hrs by MSD electrochemiluminescent immunoassay. The format is functional, organism-based. In short, it runs like this: (§2)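 CB17 SCID mice bearing CAL-51 tumours of 300-500 mm3 given compound orally. At preset time points the mice were euthanised and the tumours dissected and snap-frozen in liquid nitrogen. pHH3 Ser10 or cleaved caspase measured by MSD electrochemiluminescent immunoassay kit. Data are mean ± SEM.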

The test system of series [8] is Mus musculus. In words: Inhibition of mitosis in human CAL51 cells xenografted in CB17 SCID mouse assessed reduction in pHH3 ser10 level at 30 mg/kg, po administered as single dose measured after 1 hr by MSD electrochemiluminescent immunoassay. The class given is functional, organism-based. In short, it runs like this:
as §2

Sequence of LRRK2 G2019S mutant (Q5S007 whole entry G2019S, the tested form may be a part): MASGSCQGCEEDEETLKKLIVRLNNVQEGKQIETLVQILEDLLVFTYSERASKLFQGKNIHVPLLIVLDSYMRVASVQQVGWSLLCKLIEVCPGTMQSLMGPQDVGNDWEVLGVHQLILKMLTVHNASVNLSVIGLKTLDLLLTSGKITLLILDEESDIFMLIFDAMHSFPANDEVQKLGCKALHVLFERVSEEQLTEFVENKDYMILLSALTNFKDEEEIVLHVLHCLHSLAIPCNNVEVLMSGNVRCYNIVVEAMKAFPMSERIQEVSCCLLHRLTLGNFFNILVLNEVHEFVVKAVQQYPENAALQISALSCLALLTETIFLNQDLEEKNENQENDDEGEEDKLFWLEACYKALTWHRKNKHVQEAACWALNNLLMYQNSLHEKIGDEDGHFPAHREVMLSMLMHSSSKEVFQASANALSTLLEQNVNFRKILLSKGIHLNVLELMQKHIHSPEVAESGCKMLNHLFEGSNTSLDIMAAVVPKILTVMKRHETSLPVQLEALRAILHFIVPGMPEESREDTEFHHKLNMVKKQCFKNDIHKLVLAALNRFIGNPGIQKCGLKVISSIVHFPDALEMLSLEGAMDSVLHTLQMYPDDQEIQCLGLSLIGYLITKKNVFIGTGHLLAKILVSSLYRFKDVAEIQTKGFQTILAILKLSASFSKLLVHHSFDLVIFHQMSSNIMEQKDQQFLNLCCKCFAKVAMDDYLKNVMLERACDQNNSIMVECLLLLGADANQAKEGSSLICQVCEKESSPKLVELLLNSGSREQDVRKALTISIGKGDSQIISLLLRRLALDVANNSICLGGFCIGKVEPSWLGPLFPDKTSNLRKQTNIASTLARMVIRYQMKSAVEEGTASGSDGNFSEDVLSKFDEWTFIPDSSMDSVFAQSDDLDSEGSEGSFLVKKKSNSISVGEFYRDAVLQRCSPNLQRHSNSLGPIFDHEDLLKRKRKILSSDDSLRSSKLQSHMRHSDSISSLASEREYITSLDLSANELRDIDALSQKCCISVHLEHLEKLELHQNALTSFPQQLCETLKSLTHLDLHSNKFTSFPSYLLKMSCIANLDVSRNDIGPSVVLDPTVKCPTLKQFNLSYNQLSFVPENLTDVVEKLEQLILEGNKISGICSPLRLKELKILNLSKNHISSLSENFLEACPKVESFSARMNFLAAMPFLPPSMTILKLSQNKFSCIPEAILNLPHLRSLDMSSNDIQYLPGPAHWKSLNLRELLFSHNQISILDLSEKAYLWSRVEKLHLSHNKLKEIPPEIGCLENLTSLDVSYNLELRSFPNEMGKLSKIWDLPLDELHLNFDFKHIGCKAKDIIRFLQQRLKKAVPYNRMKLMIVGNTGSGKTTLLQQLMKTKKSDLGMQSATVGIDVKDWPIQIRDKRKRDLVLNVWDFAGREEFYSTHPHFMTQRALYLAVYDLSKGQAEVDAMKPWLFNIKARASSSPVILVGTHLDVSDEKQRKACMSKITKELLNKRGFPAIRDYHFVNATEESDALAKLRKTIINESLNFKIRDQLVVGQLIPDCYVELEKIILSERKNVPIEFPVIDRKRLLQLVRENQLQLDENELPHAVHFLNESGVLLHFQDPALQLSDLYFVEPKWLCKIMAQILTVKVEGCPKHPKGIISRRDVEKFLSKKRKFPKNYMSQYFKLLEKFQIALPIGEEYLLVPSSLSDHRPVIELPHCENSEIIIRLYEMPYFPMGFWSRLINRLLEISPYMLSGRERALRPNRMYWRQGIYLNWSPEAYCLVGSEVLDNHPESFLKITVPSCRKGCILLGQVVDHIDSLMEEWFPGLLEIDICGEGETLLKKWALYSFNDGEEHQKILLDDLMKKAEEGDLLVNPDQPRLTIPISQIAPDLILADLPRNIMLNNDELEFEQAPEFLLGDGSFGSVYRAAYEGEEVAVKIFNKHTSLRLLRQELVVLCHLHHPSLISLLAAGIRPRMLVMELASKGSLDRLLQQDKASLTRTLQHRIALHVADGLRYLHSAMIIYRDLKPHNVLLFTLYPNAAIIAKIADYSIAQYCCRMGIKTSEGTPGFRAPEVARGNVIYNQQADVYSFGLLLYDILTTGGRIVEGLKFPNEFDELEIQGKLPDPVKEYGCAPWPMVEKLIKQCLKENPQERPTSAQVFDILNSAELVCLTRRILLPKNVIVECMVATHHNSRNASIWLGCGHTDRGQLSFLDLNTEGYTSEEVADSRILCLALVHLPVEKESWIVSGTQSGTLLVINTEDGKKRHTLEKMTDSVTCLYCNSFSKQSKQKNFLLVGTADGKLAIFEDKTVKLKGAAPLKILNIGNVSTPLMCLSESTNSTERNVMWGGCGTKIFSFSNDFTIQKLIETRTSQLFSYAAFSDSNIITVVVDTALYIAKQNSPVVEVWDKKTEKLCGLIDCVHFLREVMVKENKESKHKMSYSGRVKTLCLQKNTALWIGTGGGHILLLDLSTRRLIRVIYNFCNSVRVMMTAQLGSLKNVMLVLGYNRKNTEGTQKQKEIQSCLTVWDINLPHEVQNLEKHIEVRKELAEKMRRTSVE

What is called pIC50 is −log10 of the IC50, conventionally taken in molar units. In general, bioavailability refers to dose-corrected exposure relative to a reference, in per cent. Low values mean poor availability, high ones good availability. For orientation: inhibition means the relative decrease from the control value, in per cent. For the molecule `C[C@@H](Oc1cc(C(=O)N(C)C)ccc1Nc1nc(O[C@H]2CC[C@@](C)(O)CC2)c2c(Cl)c[nH]c2n1)C(F)(F)F`, the values for the pIC50 (in series [1]; in the series on CAL-51 [3]; in series [6]) were 9.66, 8.00 and 9.15, respectively. This molecule returned a bioavailability in series [2] of 60%. In addition, the Ratio IC50 in the series listed under Homo sapiens is under 100. Besides, the inhibition in vivo at 30 mg/kg in the series with CAL-51 [4] is 84%. The inhibition in [5] is over 80%. Besides, the inhibition at 1 h, 3 µM at LRRK2 G2019S mutant was over 80%. Moreover, the inhibition entry in the series with Mus musculus [7] and in the series with Mus musculus [8] was “Active” in each case.
